Laboratory results from paper PMC2217202 (The Journal of General Physiology, 2000).
Read-outs that look alike come from different tables or passages of the source.

What was measured:
[1] = system: AE1; settings: ref Knauf et al. 1995; cited from earlier work
[2] = system: AE1; type: cell-based, human; settings: at saturating concentrations of WW781, 150 mM Cl− inside and outside
[3] = biological target: T1, AE1 (band 3) protein in human red blood cells (Homo sapiens, UniProt P02730); test: Inhibition of 36Cl exchange flux at 0°C after equilibration with WW781; type: cell-based; settings: for IC50: read-out: K eqW, 0°C, mean ± SEM
T1 sequence (P02730 1-911): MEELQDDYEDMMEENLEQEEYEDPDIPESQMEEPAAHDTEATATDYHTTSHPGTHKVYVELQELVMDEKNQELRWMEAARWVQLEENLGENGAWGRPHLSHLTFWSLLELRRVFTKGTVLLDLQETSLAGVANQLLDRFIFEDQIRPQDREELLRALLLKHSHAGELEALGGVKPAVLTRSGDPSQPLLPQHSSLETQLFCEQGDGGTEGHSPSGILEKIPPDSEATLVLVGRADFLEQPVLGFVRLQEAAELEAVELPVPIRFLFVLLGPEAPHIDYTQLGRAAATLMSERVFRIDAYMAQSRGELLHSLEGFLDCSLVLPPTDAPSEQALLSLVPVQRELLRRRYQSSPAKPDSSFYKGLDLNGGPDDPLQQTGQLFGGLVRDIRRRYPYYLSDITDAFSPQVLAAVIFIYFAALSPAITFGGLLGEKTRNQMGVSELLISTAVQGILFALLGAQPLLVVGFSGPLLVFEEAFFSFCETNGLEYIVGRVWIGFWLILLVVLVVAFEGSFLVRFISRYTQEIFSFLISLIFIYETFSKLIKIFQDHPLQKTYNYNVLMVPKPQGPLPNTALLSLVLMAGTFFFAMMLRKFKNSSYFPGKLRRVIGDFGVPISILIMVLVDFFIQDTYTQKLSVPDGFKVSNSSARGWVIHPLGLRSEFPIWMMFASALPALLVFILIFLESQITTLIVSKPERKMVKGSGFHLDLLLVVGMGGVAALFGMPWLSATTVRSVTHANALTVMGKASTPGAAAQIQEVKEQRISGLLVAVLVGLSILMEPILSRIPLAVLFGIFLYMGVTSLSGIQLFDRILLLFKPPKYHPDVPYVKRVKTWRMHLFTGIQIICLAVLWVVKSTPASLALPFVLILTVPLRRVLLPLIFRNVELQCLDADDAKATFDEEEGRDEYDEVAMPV
Summary of the method: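 Washed human RBCs (150 mM KCl, 20 mM HEPES, 24 mM sucrose, pH 6.9) at 0.25% hematocrit, internal Cl− set by nystatin, pretreated ≥2 min with test compound (1% ethanol), loaded with 36Cl (2-10 µCi/ml, 10 min, 0°C), then efflux into ice-cold medium with the same compound level. In 2 mM Cl− medium, no pretreatment and sampling began ≥4 min. Fit to single-site inhibition.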

[4] = biological target: T1, AE1 (band 3) protein in human red blood cells; test: Inhibition of 36Cl exchange flux at 0°C after short exposure to WW781; type: cell-based; settings: for rate constant for 36Cl exchange, k: 0°C (control 0.0507); for IC50: read-out: K 1W, 0°C
Summary of the method: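 Human RBCs loaded with 36Cl (10 min, 0°C) without pretreatment, resuspended in ice-cold medium with test compound (0.25-1.5 µM, 1% ethanol); nystatin equalized Cl− for non-150 mM media, citrate-sucrose replacing Cl−. Rapid-filtration samples were taken mostly before 30 s, never after 45 s. k was the slope of ln(P∞−Pt) versus time. Dissociation constants came from nonlinear least-squares single-site fits and Dixon plots.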

[5] = system: AE1; settings: cells with 150 mM Cl− inside and outside; ref Raha et al. 1993; cited from earlier work
[6] = system: net Cl^− permeability, PCl; settings: ref Freedman and Novak 1983; cited from earlier work

In the case of `CCCCN1C(=O)C(=CC=CC=CC2C(=O)N(CCCC)C(=O)N(CCCC)C2=O)C(=O)N(CCCC)C1=O` [diBA(5)C4, bis-(1,3-dibutylbarbituric acid)-pentamethine oxonol], the “inhibition of the transport system” value [1] is listed as “most potent known inhibitor”.

For `CCCCN1C(=O)C(C=CC=CC=C2C(=O)N(c3ccc(S(=O)(=O)O)cc3)N=C2C)C(=O)N(CCCC)C1=O` [WW781, [3-methyl-1-p-sulfophenyl-5-pyrazolone-(4)]-[1,3-dibutylbarbituric acid]-pentamethine oxonol], the “half-time for formation of complex 2” value [2] was 33 s, the “K 2/1W,ECl/K 2/1W,E” value [3] was 0.12 − 0.15 and the “K 2/1W,ECl” value ([3]; Cl−-loaded forms) was 1.8 − 2.2. The “K 2/1W,Ei” value ([3]; Ei form) was at most 34, the “free energy difference ΔG^0 between complex 2 and complex 1” value ([3]; Eo form of AE1, from K 2/1W,Eo) was -1.82 kcal/mol and the “K 1W/K eqW” value ([3]; [Cli = o] 5 mM) was 15.5. The “K 1W/K eqW” value ([3]; [Cli = o] 150 mM) was 9.0, the “K 1W/K eqW” value ([3]; [Cli = o] 600 mM) was 3.8 and the “K 1W/K eqW” value ([3]; [Cli] = 150, [Clo] = 2 mM) was 25.2. The “slope of K eqW as a function of [Cl−]” value ([3]; best-fit straight line, [Cli] = [Clo] (Fig. 10)) was 0.00016 ± 0.00004 μM/mM, the “preference for the Eo form of AE1 as compared with the Ei form” value ([3]; both initial binding and equilibrium association) was over 10 fold and the “K eqW,Ei/K eqW,Eo” value ([3]; equilibrium binding) was at least 12. The Ki ([3]; read-out: K eqW,EIi, mean ± SEM of two experiments) was 280 ± 70 nM, the Ki ([3]; read-out: K eqW,Ei (minimum value), range over both estimates of K eqW,E) was 33 to 46 nM and the IC50 ([3]; [Cli = o] 150 mM) was 66 ± 12 nM. The IC50 ([3]; [Cli = o] 600 mM) was 143 ± 29 nM, the IC50 ([3]; [Cli] = 150, [Clo] = 2 mM) was 5.5 ± 0.3 nM and the “rate constant for 36Cl exchange, k” value ([4]; 0.25 μM WW781, 150 mM Cl− medium) was 0.0389 s⁻¹. The “rate constant for 36Cl exchange, k” value ([4]; 0.5 μM WW781, 150 mM Cl− medium) was 0.0316 s⁻¹, the “rate constant for 36Cl exchange, k” value ([4]; 1 μM WW781, 150 mM Cl− medium) was 0.0274 s⁻¹ and the “rate constant for 36Cl exchange, k” value ([4]; 1.5 μM WW781, 150 mM Cl− medium) was 0.0203 s⁻¹. For the same molecule, the “K 1W,ECl/K 1W,E” value ([4]; initial binding) was 0.73 − 0.74, the “K 1W,Ei/K 1W,Eo” value ([4]; initial binding) was 14 and the IC50 ([4]; [Cli = o] 20 mM, nystatin-treated cells) was 900 ± 210 nM. For the same molecule, the IC50 ([4]; [Cli = o] 150 mM, mean ± SEM) was 590 ± 50 nM, the IC50 ([4]; [Cli = o] 600 mM, nystatin-treated cells, mean ± SEM) was 540 ± 100 nM and the IC50 ([4]; [Cli] = 150, [Clo] = 2 mM, mean ± SEM) was 140 ± 10 nM. The “k W-AE1,W•AE1 (backward rate constant, complex 2 to complex 1)” value [5] was 0.15 min⁻¹, the “k W•AE1,W-AE1 (forward rate constant for formation of complex 2)” value [5] was about 1.1 min⁻¹ and the “effect on net Cl− permeability, PCl” value [6] was “increase”.
